Source: PubChem (Johns Hopkins Ion Channel Center)
Kir21 inh = inhibitors of mouse Kir2.1 inward-rectifier potassium channel | Inward rectifier potassium channel 2 (Mus musculus), P35561 | HEK293-Kir2.1, FluxOR thallium flux fluorescence; active compounds read low | B-score at 10 µM | actives 0.85% (n = 310,000);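 active = fluorescence ratio B-score at or below minus 3 SD of library scores, with starting-brightness B-score within 2 SD, cut at about -4.2 in these data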;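 also: channel flux triggered by added potassium and thallium sulfate stimulus; B-score of peak minus minimum fluorescence over baseline after thallium stimulus; more negative B-score means stronger Kir2.1 block with less thallium influx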
Target sequence (P35561 whole entry, looked up): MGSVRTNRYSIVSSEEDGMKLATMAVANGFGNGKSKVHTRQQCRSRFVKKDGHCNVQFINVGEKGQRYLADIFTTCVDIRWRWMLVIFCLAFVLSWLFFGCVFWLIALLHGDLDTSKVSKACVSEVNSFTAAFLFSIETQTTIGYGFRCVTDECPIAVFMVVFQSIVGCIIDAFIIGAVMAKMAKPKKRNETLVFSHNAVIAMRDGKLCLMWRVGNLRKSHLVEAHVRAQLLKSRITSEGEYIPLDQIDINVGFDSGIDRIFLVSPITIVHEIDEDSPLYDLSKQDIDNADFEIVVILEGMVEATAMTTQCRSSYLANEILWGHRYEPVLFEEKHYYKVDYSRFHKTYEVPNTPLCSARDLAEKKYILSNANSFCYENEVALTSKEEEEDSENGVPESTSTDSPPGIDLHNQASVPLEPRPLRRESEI
KCNQ1 inh = inhibitors of human KCNQ1 channel, primary screen, cell-based, thallium flux, high-throughput; B-score at 10 µM; actives 1.3% (n = 310,000); CHO-K1 KCNQ1, FluxOR thallium flux fluorescence; active compounds read high;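 active = compounds whose thallium flux B-score, printed positive for inhibition, exceeds three library SD while starting fluorescence stays within three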;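 also: channel opened by potassium depolarization with thallium stimulus after 20 min compound exposure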
hERG protect = hERG rescue from dofetilide block, primary screen, cell-based, CHO-hERG, FluxOR thallium flux, dofetilide IC70; Voltage-gated inwardly rectifying potassium channel KCNH2 (Homo sapiens), Q12809; dofetilide IC70 present; activation (rescue from dofetilide block), less the hit threshold, % at 10 µM; actives 0.51% (n = 310,000);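 active = activation above the mean of controls blocked by dofetilide plus 5 SD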;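 also: thallium influx through hERG after potassium depolarization seen as dye fluorescence rise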
KCNQ1 pot = potentiators or activators of KCNQ1 channel, primary screen, cell-based, thallium flux, high-throughput; Potassium voltage-gated channel subfamily KQT member 1 (Homo sapiens), P51787; CHO-K1 KCNQ1, thallium flux FluxOR fluorescence; active compounds read high; B-score at 10 µM; actives 0.35% (n = 310,000);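 active = fluorescence ratio B-score, a plate-corrected score, at least three library SD, with initial intensity B-score within 5 SD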
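Medium – assay buffer, equal DMSO in all wells · Material – CHO-K1 cell line with stable KCNQ1 potassium channel expression · Signal – kinetic FluxOR thallium fluorescence, 10-s 1-Hz baseline, 110-s post-stimulus read · Compound – single concentration per compound, DMSO matched to controls · Schedule – 37 °C overnight plating, 90-min dark dye load, 20-min compound pretreatment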
KCNK9 inh = KCNK9 potassium channel inhibitors, primary screen, HEK293 cells, thallium flux; FluxOR thallium flux fluorescence; active compounds read low; actives 1.2% (n = 310,000); Potassium channel subfamily K member 9 (Homo sapiens), Q9NPC2; AID 488922, 2010; B-score at 10 µM;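 active = ratio B-score over 3 SD below the library mean, with starting fluorescence within 5 SD of its mean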;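 also: negative B-score means less thallium flux so channel inhibition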
KCNK3 inh = human KCNK3 channel inhibitors, primary screen, CHO cells, FluxOR thallium flux, B-score; FluxOR fluorescence; active compounds read low; B-score at 10 µM; actives 0.84% (n = 340,000); AID 602410, 2012;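 active = B-score under library mean minus 4 SD, starting fluorescence ratio at most library mean plus 5 SD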;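 also: more negative B-score means stronger inhibition of thallium flux through KCNK3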
Active calls of the source: *; i = inactive; . = not tested or not shown. In the library only some 3.7% were active in any assay of this set; here they are far more common.

SMILES	Kir21 inh	KCNQ1 inh	hERG protect	KCNQ1 pot	KCNK9 inh	KCNK3 inh
CCOC(=O)c1c(NC(=O)CSc2ncnc3[nH]ncc23)sc2c1CCC(C)C2 (centres undefined)	0.37	i	-25	i	i	i
CC1CCN(c2nc3ccc(C(=O)NCCCN4CCCCC4C)cc3s2)CC1 (centres undefined)	-0.45	i	-10	i	i	i
Cc1c(Cc2ccc3c(c2)OCO3)sc(NC(=O)C(C)(C)C)c1C#N	0.94	i	-5	i	-7.6*	i
COc1cccc(-c2nnc(Nc3nc4c(F)cccc4s3)o2)c1	-0.88	i	40*	35*	i	i
Cc1cccc(OCCSc2nncn2C)c1	-0.63	i	9.8*	i	i	i
CC1CC(C)CN(C(=O)c2cccc(S(=O)(=O)Nc3cc(C(F)(F)F)ccc3Cl)c2)C1 (centres undefined)	-1.2	7*	-13	i	i	i
CC(C)C1C(c2ccccc2)NC(c2ccccc2)CC1(O)c1ccc(F)cc1 (centres undefined)	-1.2	7*	-19	i	i	i
Cc1cc(Br)ccc1NC(=O)CN(C)C(=O)c1cccc(S(=O)(=O)N2CCN(C)CC2)c1	.	.	.	.	.	i
NNC(=O)c1cc(C23CC4CC(CC(C4)C2)C3)nc2ccccc12	0.45	6*	-10	i	i	i
O=C(Cc1ncc(C(F)(F)F)cc1Cl)NCc1ccco1	-0.49	i	-12	i	i	i
CCN(Cc1ccncc1)C(=O)c1cc(COc2ccc(F)cc2Cl)on1	-1.4	i	-4	i	i	i
CC(=O)Nc1cccc(C(=O)OC(C(=O)c2ccc(C)cc2)c2ccccc2)c1 (centres undefined)	-0.32	i	-13	i	i	i
Clc1cccc(CNCCNCc2cccc(Cl)c2)c1	-4.3*	i	-16	i	i	i
O=c1c2ccccc2nc(SCc2nnc(-c3ccccc3Br)o2)n1Cc1ccco1	-0.16	i	-5	i	i	i
CCOC(O)[C@H]1N[C@@H](c2ccc(Cl)cc2)[C@@H]([N+](=O)[O-])[C@@H]1c1ccccc1 (some centres undefined)	-1.5	i	-4	i	-7.1*	i
Cc1ccc(S(=O)(=O)CC(O)COc2ccc(F)cc2Cl)c(C)c1 (centres undefined)	-6.1*	i	-6	i	i	i
CC(=O)Nc1ccc(-n2c(C)nc(=O)c(-c3ccccc3)c2C)cc1	0.7	i	4.7*	i	i	i
CN(C)C(CNC(=O)c1ccc(C(=O)c2ccccc2)cc1)c1ccccc1 (centres undefined)	-2.1	i	-5	i	i	i
O=C(Cc1cccs1)Nc1nc(-c2ccc(F)cc2F)cs1	0.29	i	-5	i	-7.5*	i
CCCCNC(=O)/C(C#N)=c1\s/c(=C\c2ccccc2OC(F)F)c(=O)n1CCCOC	-1.1	7*	-9	i	i	i
COc1ccc(/C=C(\C#N)C(=O)c2c(C)[nH]c3ccccc23)cc1OC	2.1	6*	-23	i	i	i
CC1CCCCC1NC(=O)Cn1cnc2sccc2c1=O (centres undefined)	.	.	.	.	.	i
CN(C)c1ccc(C(CNC(=O)c2ccco2)N2CCCC2)cc1 (centres undefined)	0.15	i	-2	i	i	i
Cc1ccc(S(=O)(=O)c2c(N)n(NC(=O)c3ccco3)c3nc4ccccc4nc23)cc1	-0.96	i	-4	i	i	i
CCC(C)c1ccccc1NC(=O)CN1CCN(C/C=C/c2ccccc2)CC1 (centres undefined)	-4.5*	i	-14	i	i	i
SMILES	Kir21 inh	KCNQ1 inh	hERG protect	KCNQ1 pot	KCNK9 inh	KCNK3 inh
O=C(CN1CCN(S(=O)(=O)c2cccc(F)c2)CC1)NCC1(N2CCOCC2)CCCCC1	.	.	.	.	.	i
COc1ccc(C(=O)N2CCCC(C(N)=O)C2)cc1S(=O)(=O)N1CCOCC1 (centres undefined)	.	.	.	.	.	i
O=C(c1cccc(OC2CCN(Cc3ccc(F)cc3Cl)CC2)c1)N1CCCC1	-4.7*	i	-7	i	i	i
CCCCNc1c(-c2ccc(SC(C)CC)cc2)nc2ccccn12 (centres undefined)	-1.3	8*	-38	i	-7.8*	i
Cc1ccc(Oc2ccc(OCC(=O)NC(CC(C)C)C(=O)O)cc2)cc1 (centres undefined)	-1.5	i	4.9*	i	i	i
CSCCC(NC(=O)c1ccccc1Cl)C(=O)N1CC(C)OC(C)C1 (centres undefined)	.	.	.	.	.	i
COCCn1c(-c2ccc(OC)cc2)cnc1SCC(=O)Nc1ccc(OC)cc1OC	-0.93	6*	-6	i	i	i
CCOC(=O)c1sc(N(Cc2ccccc2)C(=O)CSc2ncn[nH]2)nc1C	-0.09	i	-6	i	i	i
NC(N)=N/N=C/c1ccc2cccc(OCc3ccccc3)c2n1	-5.3*	6*	-25	i	i	i
CCOC(=O)c1c(NC(=S)N2CCOCC2)sc(C)c1C	-0.55	i	-10	i	i	i
O=C(CCNS(=O)(=O)c1ccc(OC(F)(F)F)cc1)N1CCN(C/C=C/c2ccccc2)CC1	0.96	i	-22	i	i	i
COc1cc(C2C3=C(COC3=O)Oc3cc4c(cc32)OCO4)cc(OC)c1O (centres undefined)	.	.	.	.	.	i
CC1Cc2ccccc2N1C(=S)NC(=O)C1(C)CC1(Cl)Cl (centres undefined)	-1.7	i	28*	37*	i	i
CCOC(=O)c1ccc(NC(=S)NC(=O)COc2ccccc2)cc1	1.1	i	7.6*	i	i	i
Cc1nn(Cc2ccc(C(=O)NC(C)(C)C)o2)c(C)c1Br	-0.67	i	-17	i	i	i
CC(=O)O/N=C(\N)c1cnn2c(C(F)(F)F)cc(C(F)(F)F)nc12	-0.47	i	-7	i	i	i
O=C(O)CSc1nc(SCc2ccccc2Cl)nc2c1CCCC2	-0.62	i	-6	i	i	i
COc1ccc(CN(C)C(=O)c2cccc(Oc3ccccc3)c2)c(OC)c1OC	-4.9*	i	-11	i	i	i
